{
  "source": "ChEMBL document CHEMBL4270555",
  "about": "“Synthesis and biological evaluation of magnolol derivatives as melatonergic receptor agonists with potential use in depression” (Eur J Med Chem, 2018)",
  "key": {"[1]": {"target": "Melatonin receptor type 1A (Homo sapiens, UniProt P48039)", "sequence (P48039 whole entry)": "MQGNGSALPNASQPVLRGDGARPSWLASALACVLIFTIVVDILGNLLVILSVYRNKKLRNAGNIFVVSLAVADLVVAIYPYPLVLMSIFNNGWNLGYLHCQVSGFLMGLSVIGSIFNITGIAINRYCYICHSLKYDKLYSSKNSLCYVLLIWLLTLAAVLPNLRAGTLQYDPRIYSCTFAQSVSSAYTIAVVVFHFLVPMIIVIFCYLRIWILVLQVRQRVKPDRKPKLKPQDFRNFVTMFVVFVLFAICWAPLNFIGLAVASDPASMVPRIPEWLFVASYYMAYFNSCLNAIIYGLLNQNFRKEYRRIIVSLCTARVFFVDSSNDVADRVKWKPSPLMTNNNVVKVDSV", "assay": "Agonist activity at human MT1 receptor expressed in HEK293 cells at 1 mM after 24 hrs by Fluo-8 dye-based calcium assay relative to control", "type": "functional, cell-based", "outline": "(§1)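 Fluo-8 calcium assay in HEK293 cells stably expressing human MT1 or MT2, seeded 4×10^4/well and incubated 24 h. Compounds tested at 1.00 mM, agomelatine positive control at 3.33 µM; fluorescence at ex 485/em 525 nm. Agonism expressed as mean ± SD, n = 3.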"}, "[2]": {"target": "T1, Melatonin receptor type 1B (Homo sapiens) (UniProt P49286)", "T1 sequence (whole entry)": "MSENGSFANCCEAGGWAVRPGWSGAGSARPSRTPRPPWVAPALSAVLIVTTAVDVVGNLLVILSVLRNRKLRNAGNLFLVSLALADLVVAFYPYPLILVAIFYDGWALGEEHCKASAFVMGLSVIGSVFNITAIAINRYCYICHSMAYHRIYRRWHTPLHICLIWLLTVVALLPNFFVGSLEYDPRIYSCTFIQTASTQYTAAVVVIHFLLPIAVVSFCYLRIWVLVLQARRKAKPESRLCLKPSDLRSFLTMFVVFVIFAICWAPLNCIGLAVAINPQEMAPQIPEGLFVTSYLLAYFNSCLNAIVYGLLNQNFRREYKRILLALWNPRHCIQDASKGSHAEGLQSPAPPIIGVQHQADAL", "assay": "Agonist activity at human MT2 receptor expressed in HEK293 cells at 1 mM after 24 hrs by Fluo-8 dye-based calcium assay relative to control", "type": "functional, cell-based", "outline": "as §1"}, "[3]": {"assay": "Retention time of the compound by UPLC-IT-TOF-MS analysis", "type": "physicochemical", "outline": "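Retention on C18 column (100 × 2.1 mm, 1.8 µm) at 30 °C; mobile phase A 0.05% formic acid in water, B 0.05% formic acid in acetonitrile, 0.2 mL/min, linear 5–100% B over 0–18.0 min; IT-TOF-MS detection in positive and negative modes.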"}, "[4]": {"assay": "Drug level in Sprague-Dawley rat feces treated with Magnolol-4'-O-beta-D-glucopyranoside at 100 mg/kg, po by UPLC-IT-TOF-MS analysis", "type": "ADME, organism-based", "conditions": "in vivo", "outline": "(§2)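 Rats (n = 6) housed in metabolic cages received 100.0 mg/kg orally; controls received 0.5% CMC-Na. Plasma, urine and faeces were collected and analyzed by LC-IT-TOF-MS on a C18 column at 30 °C. Gradient 5–100% acetonitrile with 0.05% formic acid over 18 min at 0.2 mL/min; positive and negative ion MS/MS.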"}, "[5]": {"assay": "Drug level in Sprague-Dawley rat urine treated with Magnolol-4'-O-beta-D-glucopyranoside at 100 mg/kg, po by UPLC-IT-TOF-MS analysis", "type": "ADME, organism-based", "conditions": "in vivo", "outline": "as §2"}, "Mus musculus [6]": {"system": "Mus musculus", "assay": "Antidepressant activity in Kunming mouse assessed as decrease in immobility duration at 20 mg/kg, po by forced swim test", "type": "functional, organism-based", "outline": "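Male Kunming mice (18–20 g), group-housed at 22 ± 2 °C on a 12 h light/dark cycle, dosed orally. Each mouse was placed in a glass cylinder (25 cm high, 15 cm diameter) holding 10 cm of water at 25 ± 1 °C and made to swim for 6 min. Immobility over the last 4 min was scored automatically by video tracking; n = 10, mean ± SEM vs vehicle.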"}, "Mus musculus [7]": {"system": "Mus musculus", "assay": "Antidepressant activity in Kunming mouse assessed as decrease in immobility time at 20 mg/kg, po by tail suspension test", "type": "functional, organism-based", "outline": "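Male Kunming mice (18–20 g), dosed orally and tested acoustically and visually isolated. Each was suspended 50 cm above a wooden box by tape placed about 1 cm from the tail tip for 6 min. Immobility (s) over the last 4 min was recorded automatically by video tracking; n = 10, mean ± SEM vs vehicle.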"}},
  "note": "Calls of active or inactive are those of the source. No cut-off for these calls is given here.",
  "data": [
    {"smiles": "Oc1ccc(CC2CO2)cc1-c1cc(CC2CO2)ccc1O", "note": "(stereo not given)", "values": [
      {"measurement": "Activity", "setting": "[1]", "result": 2.18, "unit": "%"},
      {"measurement": "Activity", "setting": "[2]", "result": -3.39, "unit": "%"}
    ]},
    {"smiles": "C=CCc1ccc(OC(=O)c2ccccc2)c(-c2cc(CC=C)ccc2OC(=O)c2ccccc2)c1", "values": [
      {"measurement": "Activity", "setting": "[1]", "result": -5.93, "unit": "%"},
      {"measurement": "Activity", "setting": "[2]", "result": -1.72, "unit": "%"}
    ]},
    {"smiles": "C=CCc1ccc(O)c(-c2cc(CC=C)ccc2OC(=O)CCCl)c1", "values": [
      {"measurement": "Activity", "setting": "[1]", "result": 21, "unit": "%"},
      {"measurement": "Activity", "setting": "[2]", "result": 30.1, "unit": "%"}
    ]},
    {"smiles": "C=CCc1ccc(O)c(-c2cc(CC=C)ccc2OC(C)=O)c1", "values": [
      {"measurement": "Activity", "setting": "[1]", "result": 91.4, "unit": "%"},
      {"measurement": "Activity", "setting": "[2]", "result": 77.6, "unit": "%"}
    ]},
    {"smiles": "C=CC(O)c1ccc(O[C@@H]2O[C@H](CO)[C@@H](O)[C@H](O)[C@H]2O)c(-c2cc(CCC)ccc2OS(=O)(=O)O)c1", "note": "(stereo not given in full)", "values": [
      {"measurement": "Retention_time", "setting": "[3]", "result": 6.91, "unit": "min"},
      {"measurement": "Drug metabolism", "setting": "[4]", "result": "Metabolite_Detected"}
    ]},
    {"smiles": "C=CCc1ccc(OC(=O)/C=C/c2cccc(F)c2)c(-c2cc(CC=C)ccc2O[C@@H]2O[C@H](CO)[C@@H](O)[C@H](O)[C@H]2O)c1", "values": [
      {"measurement": "Activity", "setting": "[1]", "result": 5.3, "unit": "%"},
      {"measurement": "Activity", "setting": "[2]", "result": -10.5, "unit": "%"}
    ]},
    {"smiles": "C=CCc1ccc(O[C@@H]2O[C@H](CO)[C@@H](O)[C@H](O)[C@H]2O)c(-c2cc(C(O)C=C)ccc2O[C@@H]2O[C@H](C(=O)O)[C@@H](O)[C@H](O)[C@H]2O)c1", "note": "(stereo not given in full)", "values": [
      {"measurement": "Retention_time", "setting": "[3]", "result": 7.79, "unit": "min"},
      {"measurement": "Drug metabolism", "setting": "[5]", "result": "Metabolite_Detected"},
      {"measurement": "Drug metabolism", "setting": "[4]", "result": "Metabolite_Detected"}
    ]},
    {"smiles": "C=CCc1ccc(O[C@@H]2O[C@H](CO)[C@@H](O)[C@H](O)[C@H]2O)c(-c2cc(CC=C)ccc2OS(=O)(=O)O)c1", "values": [
      {"measurement": "Retention_time", "setting": "[3]", "result": 8.17, "unit": "min"},
      {"measurement": "Drug metabolism", "setting": "[4]", "result": "Metabolite_Detected"}
    ]},
    {"smiles": "C=CCc1ccc(OC(=O)/C=C/c2ccccc2)c(-c2cc(CC=C)ccc2O[C@@H]2O[C@H](CO)[C@@H](O)[C@H](O)[C@H]2O)c1", "values": [
      {"measurement": "Activity", "setting": "[1]", "result": 50.3, "unit": "%"},
      {"measurement": "Activity", "setting": "[2]", "result": -10.1, "unit": "%"}
    ]},
    {"smiles": "CNCCC(Oc1ccc(C(F)(F)F)cc1)c1ccccc1", "note": "(stereo not given)", "values": [
      {"measurement": "Activity", "setting": "Mus musculus [6]", "result": "Active"},
      {"measurement": "Activity", "setting": "Mus musculus [7]", "result": "Active"}
    ]},
    {"smiles": "C=CC(O)c1ccc(O[C@@H]2O[C@H](CO)[C@@H](O)[C@H](O)[C@H]2O)c(-c2cc(C(O)CC)ccc2OS(=O)(=O)O)c1", "note": "(stereo not given in full)", "values": [
      {"measurement": "Retention_time", "setting": "[3]", "result": 7.39, "unit": "min"},
      {"measurement": "Drug metabolism", "setting": "[5]", "result": "Metabolite_Detected"}
    ]},
    {"smiles": "C=CCc1ccc(O)c(-c2cc(CC=C)ccc2O[C@@H]2O[C@H](COC(C)=O)[C@@H](OC(C)=O)[C@H](OC(C)=O)[C@H]2O)c1", "values": [
      {"measurement": "Activity", "setting": "[1]", "result": 11, "unit": "%"},
      {"measurement": "Activity", "setting": "[2]", "result": 19.1, "unit": "%"}
    ]},
    {"smiles": "C=CCc1ccc(OC(=O)c2ccccc2)c(-c2cc(CC=C)ccc2O[C@@H]2O[C@H](CO)[C@@H](O)[C@H](O)[C@H]2O)c1", "values": [
      {"measurement": "Activity", "setting": "[1]", "result": 13.2, "unit": "%"},
      {"measurement": "Activity", "setting": "[2]", "result": -5.71, "unit": "%"}
    ]},
    {"smiles": "C=CCc1ccc(O)c(-c2cc(CC=C)ccc2OC(=O)c2ccccc2)c1", "values": [
      {"measurement": "Activity", "setting": "[1]", "result": -6.5, "unit": "%"},
      {"measurement": "Activity", "setting": "[2]", "result": -0.04, "unit": "%"}
    ]},
    {"smiles": "COc1ccc2cccc(CCNC(C)=O)c2c1", "values": [
      {"measurement": "Activity", "setting": "Mus musculus [7]", "result": "Active"}
    ]},
    {"smiles": "C=CC(O)c1ccc(O[C@@H]2O[C@H](C(=O)O)[C@@H](O)[C@H](O)[C@H]2O)c(-c2cc(C(O)CC)ccc2O[C@@H]2O[C@H](CO)[C@@H](O)[C@H](O)[C@H]2O)c1", "note": "(stereo not given in full)", "values": [
      {"measurement": "Retention_time", "setting": "[3]", "result": 6.75, "unit": "min"},
      {"measurement": "Drug metabolism", "setting": "[5]", "result": "Metabolite_Detected"},
      {"measurement": "Drug metabolism", "setting": "[4]", "result": "Metabolite_Detected"}
    ]},
    {"smiles": "C=CCc1ccc(O)c(-c2cc(CC=C)ccc2OS(=O)(=O)O)c1", "values": [
      {"measurement": "Retention_time", "setting": "[3]", "result": 11.49, "unit": "min"},
      {"measurement": "Drug metabolism", "setting": "[4]", "result": "Metabolite_Detected"}
    ]},
    {"smiles": "C=CCc1ccc(OC(=O)/C=C/c2ccccc2)c(-c2cc(CC=C)ccc2OC(=O)/C=C/c2ccccc2)c1", "values": [
      {"measurement": "Activity", "setting": "[1]", "result": 28.3, "unit": "%"},
      {"measurement": "Activity", "setting": "[2]", "result": 3.34, "unit": "%"}
    ]},
    {"smiles": "C=CCc1ccc(O)c(-c2cc(CC3CO3)ccc2O)c1", "note": "(stereo not given)", "values": [
      {"measurement": "Activity", "setting": "[1]", "result": 53.8, "unit": "%"},
      {"measurement": "Activity", "setting": "[2]", "result": -3.08, "unit": "%"}
    ]},
    {"smiles": "C=CCc1ccc(O)c(-c2cc(CC=C)ccc2O[C@@H]2O[C@H](COC(C)=O)[C@@H](OC(C)=O)[C@H](OC(C)=O)[C@H]2OC(C)=O)c1", "values": [
      {"measurement": "Activity", "setting": "[1]", "result": -0.58, "unit": "%"},
      {"measurement": "Activity", "setting": "[2]", "result": -2.09, "unit": "%"}
    ]},
    {"smiles": "C=CCc1ccc(OC(=O)C=C)c(-c2cc(CC=C)ccc2OC(=O)C=C)c1", "values": [
      {"measurement": "Activity", "setting": "[1]", "result": 0.04, "unit": "%"},
      {"measurement": "Activity", "setting": "[2]", "result": 4.57, "unit": "%"}
    ]},
    {"smiles": "C=CCc1ccc(O)c(-c2cc(CC=C)ccc2OC(=O)C=C)c1", "values": [
      {"measurement": "Activity", "setting": "[1]", "result": 1.31, "unit": "%"},
      {"measurement": "Activity", "setting": "[2]", "result": 2.93, "unit": "%"}
    ]}
  ]
}
